We go through 13 compounds from ChEMBL document CHEMBL1155272, “Nucleoside-5'-monophosphates as prodrugs of adenosine A2A receptor agonists activated by ecto-5'-nucleotidase” (J Med Chem, 2009).

Bounds are passed on as bounds.

The target of one data set is T1, Adenosine receptor A1 (Rattus norvegicus, UniProt P25099).
T1 sequence (P25099 whole entry): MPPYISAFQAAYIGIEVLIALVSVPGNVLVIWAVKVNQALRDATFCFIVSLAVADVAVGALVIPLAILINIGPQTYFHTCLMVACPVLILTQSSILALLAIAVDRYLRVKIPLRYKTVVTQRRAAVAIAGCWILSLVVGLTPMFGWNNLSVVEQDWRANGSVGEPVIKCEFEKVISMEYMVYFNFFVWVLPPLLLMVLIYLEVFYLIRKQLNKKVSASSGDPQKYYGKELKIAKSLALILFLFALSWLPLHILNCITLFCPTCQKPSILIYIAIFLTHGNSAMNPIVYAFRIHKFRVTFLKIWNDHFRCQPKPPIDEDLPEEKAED
Briefly: Displacement of [3H]CCPA from adenosine A1 receptor in rat brain cortical membrane after 90 mins. For orientation: Loss of bound radioactivity is the signal in a displacement assay; it reports binding, not function.

The next data set has as its target Adenosine receptor A2a (Rattus norvegicus, UniProt P30543). The data set can be described thus: Displacement of [3H]CGS21680 from adenosine A2A receptor in rat brain striatal membrane after 60 mins. In kind it is cell membranes.
A further data set concerns the target T2, Adenosine receptor A3 (Homo sapiens, UniProt P0DMS8).
T2 sequence (P0DMS8 whole entry): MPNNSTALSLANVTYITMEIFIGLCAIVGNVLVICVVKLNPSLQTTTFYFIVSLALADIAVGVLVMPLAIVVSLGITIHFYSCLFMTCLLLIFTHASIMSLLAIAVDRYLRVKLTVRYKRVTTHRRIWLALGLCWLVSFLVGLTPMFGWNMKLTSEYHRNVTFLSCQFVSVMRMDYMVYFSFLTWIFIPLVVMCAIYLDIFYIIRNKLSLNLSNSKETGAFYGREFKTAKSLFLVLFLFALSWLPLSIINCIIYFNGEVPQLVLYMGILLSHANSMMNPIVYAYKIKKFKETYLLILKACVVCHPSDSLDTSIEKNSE
The data set can be described thus: Displacement of [3H]PSB-11 from human recombinant adenosine A3 receptor expressed in CHO cells after 60 mins. The format is cell-based. In outline: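 Membranes from CHO cells expressing human A3 receptor (30–50 μg protein), pretreated 10–15 min with 0.12 IU/mL adenosine deaminase. [3H]PSB-11 1.0 nM, 60 min at rt, 2.5% DMSO final. Six to seven concentrations over 3 log units. At least 2–3 experiments in duplicate.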

The nature of data set [1]: Antiinflammatory activity in C57/Bl6 mouse CD4+ T cells assessed as inhibition of anti-CD3/anti-CD28 antibody-stimulated INFgamma production after 18 hrs by ELISA. The format is functional, cell-based. Particulars: C57/Bl6, T-cell. An outline of the steps: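 Splenic CD4+ T cells from male C57/Bl6 mice (8–12 wk) were isolated by magnetic CD4 beads, resuspended in Panserin 413, and stimulated on plates coated with 0.4 μg/mL anti-CD3 and 2.5 μg/mL anti-CD28 for 18 h, with compound added together with the antibodies. IFN-γ in the supernatant was measured by ELISA, and EC50 was taken from dose-response curves.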
Background: ELISA stands for enzyme-linked immunosorbent assay.

Data set [2] is described as follows: Prodrug stability in C57/Bl6 mouse CD4+ T cells expressing ecto-5'-nucleotidase assessed as formation of 2-(cyclohexylmethylthio)adenosine at 2.5 mM after 18 hrs by LC/MS analysis. The format is ADME, cell-based. To be noted: t-cell, 2500 µM. In outline: (§1)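 Splenic CD4+ T cells (wild-type or ecto-5'-NT knockout C57/Bl6), about 4×10^5 cells in 200 μL, were stimulated with anti-CD3/anti-CD28 for 18 h with prodrug at initial 10, 5 or 2.5 mM. Prodrug and released nucleoside in the supernatant were quantified by LC-MS/MS (C18, water/methanol with 2 mM ammonium acetate, ESI negative MRM). Each is expressed as a percentage of the total.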

Data set [3] can be described thus: Prodrug stability in C57/Bl6 mouse CD4+ T cells expressing ecto-5'-nucleotidase assessed as formation of 2-(cyclohexylethylthio)adenosine at 5 mM after 18 hrs by LC/MS analysis. To be noted: t-cell, 5000 µM.
Data set [4] can be described thus: Prodrug stability in ecto-5'-nucleotidase knockout C57/Bl6 mouse CD4+ T cells expressing ecto-5'-nucleotidase assessed as formation of 2-(cyclohexylmethylthio)adenosine at 10 mM after 18 hrs by LC/MS analysis. The format is ADME, cell-based. To be noted: t-cell, 10000 µM. An outline of the steps:
as §1

The nature of data set [5]: Prodrug stability in ecto-5'-nucleotidase knockout C57/Bl6 mouse CD4+ T cells assessed as compound remaining at 2.5 mM after 18 hrs by LC/MS analysis. Particulars: t-cell, 2500 µM. The format is ADME, cell-based. An outline of the steps:
as §1

The nature of data set [6]: Prodrug stability in C57/Bl6 mouse CD4+ T cells expressing ecto-5'-nucleotidase assessed as compound remaining at 5 mM after 18 hrs by LC/MS analysis. To be noted: t-cell, 5000 µM. The format is ADME, cell-based. An outline of the steps: as §1
Data set [7] in a line: Prodrug stability in ecto-5'-nucleotidase knockout C57/Bl6 mouse CD4+ T cells assessed as compound remaining at 10 mM after 18 hrs by LC/MS analysis. The format is ADME, cell-based. To be noted: t-cell, 10000 µM. In outline: as §1
A short description of data set [8]: Prodrug stability in ecto-5'-nucleotidase knockout C57/Bl6 mouse CD4+ T cells assessed as compound remaining at 5 mM after 18 hrs by LC/MS analysis. Particulars: t-cell, 5000 µM. In kind it is ADME, cell-based. An outline of the steps: as §1
Data set [9] can be described thus: Prodrug stability in C57/Bl6 mouse CD4+ T cells expressing ecto-5'-nucleotidase assessed as formation of 2-(cyclohexylmethylthio)adenosine at 10 mM after 18 hrs by LC/MS analysis. In kind it is ADME, cell-based. To be noted: t-cell, 10000 µM, in the assay text read “2-(cyclohexylethylthio)adenosine” for “2-(cyclohexylmethylthio)adenosine”. An outline of the steps: as §1

A short description of data set [10]: Prodrug stability in ecto-5'-nucleotidase knockout C57/Bl6 mouse CD4+ T cells expressing ecto-5'-nucleotidase assessed as formation of 2-(cyclohexylmethylthio)adenosine at 5 mM after 18 hrs by LC/MS analysis. Particulars: t-cell, 5000 µM. In kind it is ADME, cell-based. An outline of the steps: as §1
Data set [11] can be described thus: Prodrug stability in C57/Bl6 mouse CD4+ T cells expressing ecto-5'-nucleotidase assessed as compound remaining at 2.5 mM after 18 hrs by LC/MS analysis. Particulars: t-cell, 2500 µM. In kind it is ADME, cell-based. An outline of the steps:
as §1

A short description of data set [12]: Prodrug stability in ecto-5'-nucleotidase knockout C57/Bl6 mouse CD4+ T cells expressing ecto-5'-nucleotidase assessed as formation of 2-(cyclohexylmethylthio)adenosine at 2.5 mM after 18 hrs by LC/MS analysis. The format is ADME, cell-based. Particulars: t-cell, 2500 µM. An outline of the steps: as §1
Data set [13] is described as follows: Prodrug stability in C57/Bl6 mouse CD4+ T cells expressing ecto-5'-nucleotidase assessed as compound remaining at 10 mM after 18 hrs by LC/MS analysis. The format is ADME, cell-based. Particulars: t-cell, 10000 µM. An outline of the steps: as §1

Adenosine receptor A2a, sequence (P30543 whole entry): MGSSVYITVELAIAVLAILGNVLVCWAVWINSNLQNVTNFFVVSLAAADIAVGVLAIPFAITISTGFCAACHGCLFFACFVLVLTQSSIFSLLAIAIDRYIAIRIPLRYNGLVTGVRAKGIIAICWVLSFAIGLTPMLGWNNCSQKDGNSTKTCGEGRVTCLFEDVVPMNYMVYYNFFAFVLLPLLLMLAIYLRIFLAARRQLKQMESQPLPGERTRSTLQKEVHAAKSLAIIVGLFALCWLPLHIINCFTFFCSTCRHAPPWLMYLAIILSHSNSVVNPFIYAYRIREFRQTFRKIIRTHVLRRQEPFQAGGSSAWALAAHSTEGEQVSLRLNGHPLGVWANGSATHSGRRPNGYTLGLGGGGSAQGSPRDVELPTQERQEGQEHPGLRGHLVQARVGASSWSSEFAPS

`Nc1nc(SC2CCCCC2)nc2c1ncn2[C@@H]1O[C@H](CO)[C@@H](O)[C@H]1O`: the Ki (as a rule, the equilibrium dissociation constant of an inhibitor or competing ligand from its target) was 0.139 µM at Adenosine receptor A1, 2.48 µM on Adenosine receptor A2a and at least 10 µM on Adenosine receptor A3.

As to `Nc1nc(SCC2CCCCC2)nc2c1ncn2[C@@H]1O[C@H](CO)[C@@H](O)[C@H]1O`, the Ki at Adenosine receptor A2a turned out to be 0.709 µM; on Adenosine receptor A3, 1.72 µM.

Regarding `Nc1nc(SCCC2CCCCC2)nc2c1ncn2[C@@H]1O[C@H](CO)[C@@H](O)[C@H]1O`, the Ki came out at 0.4 µM on Adenosine receptor A1 and 3.64 µM at Adenosine receptor A3. Besides, in data set [1], the EC50 – broadly, the concentration that produces a half-maximal response – worked out at 0.05 µM.

As for `Nc1nc(SCCC2COCCO2)nc2c1ncn2[C@@H]1O[C@H](CO)[C@@H](O)[C@H]1O` (stereo partly specified), the Ki at Adenosine receptor A1 worked out at 0.454 µM; at Adenosine receptor A2a, 1.1 µM; on Adenosine receptor A3 it was 1.33 µM.

In the case of `Nc1nc(SC2CCCC2)nc2c1ncn2[C@@H]1O[C@H](CO)[C@@H](O)[C@H]1O`, the Ki amounted to 0.994 µM at Adenosine receptor A1, 0.793 µM on Adenosine receptor A2a and 10.4 µM on Adenosine receptor A3.

As to `Nc1nc(SCCc2ccccc2)nc2c1ncn2[C@@H]1O[C@H](CO)[C@@H](O)[C@H]1O`, the Ki is 0.0185 µM on Adenosine receptor A2a and 1.81 µM at Adenosine receptor A3.

Consider `Nc1nc(SCCC2CCCCC2)nc2c1ncn2[C@@H]1O[C@H](COP(=O)(O)O)[C@@H](O)[C@H]1O`, for which the Activity in data set [2] turned out to be 10.8%; in data set [3], 12.8%; in [4], 5.3%; in data set [9], 15%; in data set [10] it was 4.7%; in [12], 2.7%. For the same compound, the Stability in data set [5] is 97.3%; in [6] it was 87.2%; in [7], 94.7%; in [8], 95.3%; in data set [11], 89.2%; in data set [13], 85%. Also, the EC50 in data set [1] amounted to 5.7 µM.

As for `Nc1nc(SCc2ccccc2)nc2c1ncn2[C@@H]1O[C@H](CO)[C@@H](O)[C@H]1O`, the values for the Ki on Adenosine receptor A1, on Adenosine receptor A2a and on Adenosine receptor A3 were 0.927 µM, 0.606 µM and 0.12 µM, respectively.

As for `CCCSc1nc(N)c2ncn([C@@H]3O[C@H](CO)[C@@H](O)[C@H]3O)c2n1`, the Ki on Adenosine receptor A1 came out at 1.27 µM; on Adenosine receptor A2a, 1.35 µM.

On to `CCCCCCSc1nc(N)c2ncn([C@@H]3O[C@H](CO)[C@@H](O)[C@H]3O)c2n1`, for which the Ki was determined as 0.256 µM at Adenosine receptor A1, 0.542 µM at Adenosine receptor A2a and 2.32 µM at Adenosine receptor A3.

As to `Nc1nc(SCCC2OCCO2)nc2c1ncn2[C@@H]1O[C@H](CO)[C@@H](O)[C@H]1O`, the Ki at Adenosine receptor A1 was 1.14 µM; on Adenosine receptor A2a, 1.16 µM; on Adenosine receptor A3, 3.45 µM.

For `C=CCSc1nc(N)c2ncn([C@@H]3O[C@H](CO)[C@@H](O)[C@H]3O)c2n1`, the Ki on Adenosine receptor A1 worked out at 0.532 µM; at Adenosine receptor A2a, 1.52 µM; at Adenosine receptor A3, 6.64 µM.

For `C#CCSc1nc(N)c2ncn([C@@H]3O[C@H](CO)[C@@H](O)[C@H]3O)c2n1`, the Ki was 0.555 µM on Adenosine receptor A1, 2.9 µM at Adenosine receptor A2a and 6.99 µM at Adenosine receptor A3.
